Results published in ChEMBL document CHEMBL1138062 (J Med Chem, 2006).
Active and inactive are the calls of the source. No cut-off for these calls is given here.

Tests used:
[1] = target: GABA-A receptor; anion channel; assay: Displacement of [3H]muscimol from GABAA receptor in rat brain synaptic membranes; format: cell membranes, Membrane
Summary of the method: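 Rat brain membrane preparations used for receptor binding. IC50 and Ki treated as log-normally distributed; mean and SEM calculated on the log scale, with the range given as the antilog of log mean ± SEM.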

[2] = target: Sodium- and chloride-dependent GABA transporter 1 (Mus musculus) (UniProt P31648); assay: Inhibition of [3H]GABA uptake at mouse GABA transporter1 expressed in HEK293 cells at 1 mM; format: cell-based
[3] = target: T1, GABA transporter 4 (Mus musculus) (UniProt P31650); assay: Inhibition of [3H]GABA uptake at mouse GABA transporter4 expressed in HEK293 cells at 1 mM; format: cell-based
T1 sequence (whole entry): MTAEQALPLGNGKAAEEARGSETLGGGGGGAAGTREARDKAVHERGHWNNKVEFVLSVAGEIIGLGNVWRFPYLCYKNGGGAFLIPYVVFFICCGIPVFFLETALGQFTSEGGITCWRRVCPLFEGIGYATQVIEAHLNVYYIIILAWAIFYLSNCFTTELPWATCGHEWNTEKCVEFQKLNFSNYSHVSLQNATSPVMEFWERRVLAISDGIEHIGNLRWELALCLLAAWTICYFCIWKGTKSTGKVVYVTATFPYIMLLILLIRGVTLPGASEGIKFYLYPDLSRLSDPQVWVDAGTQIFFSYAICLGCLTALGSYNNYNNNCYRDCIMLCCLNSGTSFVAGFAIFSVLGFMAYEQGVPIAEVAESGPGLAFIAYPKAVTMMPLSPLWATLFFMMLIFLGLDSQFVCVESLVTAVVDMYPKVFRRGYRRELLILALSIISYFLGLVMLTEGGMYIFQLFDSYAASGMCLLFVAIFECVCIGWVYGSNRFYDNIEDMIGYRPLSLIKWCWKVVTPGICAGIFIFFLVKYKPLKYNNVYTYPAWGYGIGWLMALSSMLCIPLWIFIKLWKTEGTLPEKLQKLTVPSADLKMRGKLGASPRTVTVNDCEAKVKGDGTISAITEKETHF

[4] = Agonist activity at GABAA receptor in mouse cerebral cortical neurons assessed as induction of peak current at 3 mM relative to GABA by whole cell patch clamp method; format: functional
Summary of the method: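 Peak currents evoked by 3 mM test agent compared with a close to maximal GABA response (600 µM). Specificity was checked by pretreating cells with gabazine (100 µM) for 15 s, then co-applying gabazine (100 µM) with agonist (3 mM). Values are mean ± SE, N = 3–7.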

Mus musculus = species on record: Mus musculus; assay: Inhibition of isoguvacine-induced current in mouse cerebral cortical neurons expressing GABAA receptor by whole cell patch clamp method; format: functional
Summary of the method: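 Test agent applied at a range of concentrations against isoguvacine-evoked currents. Currents normalized to the current induced by 20 µM isoguvacine. Mean ± SE from nine neurons. IC50 estimated by linear regression.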

[5] = target: T2, GABA transporter 2 (Mus musculus) (UniProt P31651); assay: Inhibition of [3H]GABA uptake at mouse GABA transporter2 expressed in HEK293 cells at 1 mM; format: cell-based
T2 sequence (whole entry): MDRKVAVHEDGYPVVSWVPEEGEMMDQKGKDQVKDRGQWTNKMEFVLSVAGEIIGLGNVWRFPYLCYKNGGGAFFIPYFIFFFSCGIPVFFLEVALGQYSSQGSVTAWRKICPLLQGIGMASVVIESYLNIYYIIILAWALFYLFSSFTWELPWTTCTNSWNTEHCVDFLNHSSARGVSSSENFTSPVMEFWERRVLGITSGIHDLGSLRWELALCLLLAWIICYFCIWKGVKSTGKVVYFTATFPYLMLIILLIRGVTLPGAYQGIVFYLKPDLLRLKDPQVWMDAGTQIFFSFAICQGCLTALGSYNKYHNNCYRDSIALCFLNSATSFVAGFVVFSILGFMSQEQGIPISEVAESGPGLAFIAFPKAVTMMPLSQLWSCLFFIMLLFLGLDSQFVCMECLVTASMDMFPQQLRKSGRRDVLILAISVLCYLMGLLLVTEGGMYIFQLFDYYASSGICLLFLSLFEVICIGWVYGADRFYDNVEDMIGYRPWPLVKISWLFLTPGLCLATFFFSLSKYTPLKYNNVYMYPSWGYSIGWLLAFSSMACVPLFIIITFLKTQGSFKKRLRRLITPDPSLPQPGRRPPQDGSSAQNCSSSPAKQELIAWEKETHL

[6] = target: T3, GABA transporter 3 (Mus musculus) (UniProt P31649); assay: Inhibition of [3H]GABA uptake at mouse GABA transporter3 expressed in HEK293 cells at 1 mM; format: cell-based
T3 sequence (whole entry): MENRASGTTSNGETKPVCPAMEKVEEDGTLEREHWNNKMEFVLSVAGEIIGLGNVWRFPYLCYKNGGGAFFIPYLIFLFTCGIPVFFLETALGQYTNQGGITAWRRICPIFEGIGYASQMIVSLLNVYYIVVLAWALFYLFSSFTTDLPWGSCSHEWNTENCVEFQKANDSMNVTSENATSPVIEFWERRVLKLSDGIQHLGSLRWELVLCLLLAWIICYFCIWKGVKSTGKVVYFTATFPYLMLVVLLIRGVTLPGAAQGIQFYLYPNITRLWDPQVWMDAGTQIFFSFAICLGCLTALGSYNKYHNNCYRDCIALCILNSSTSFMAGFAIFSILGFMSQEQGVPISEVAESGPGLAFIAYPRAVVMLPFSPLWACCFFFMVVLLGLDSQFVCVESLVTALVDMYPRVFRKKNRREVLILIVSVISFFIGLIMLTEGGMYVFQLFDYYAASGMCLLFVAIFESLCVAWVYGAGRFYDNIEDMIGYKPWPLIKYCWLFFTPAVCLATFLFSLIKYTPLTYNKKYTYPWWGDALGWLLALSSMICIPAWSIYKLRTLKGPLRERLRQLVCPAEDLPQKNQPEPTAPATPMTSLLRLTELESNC

GABA-B receptor (rat) = assay: Inhibition of [3H]GABA binding in GABAB receptor in rat brain synaptic membranes

| Structure (SMILES) | Ki [1] | inhibition [2] | inhibition [3] | Activity [4] | inhibition (Mus musculus) | inhibition [5] | inhibition [6] | IC50 (GABA-B receptor (rat)) | IC50 [1] |
| --- | --- | --- | --- | --- | --- | --- | --- | --- | --- |
| NCCCc1nonc1O | 27 µM | inactive | inactive | 14% | Dose-dependent effect | inactive | inactive | 25 µM |  |
| NCCCCc1nonc1O |  | inactive | inactive | 0.8% | Dose-dependent effect | inactive | inactive | > 100 µM | > 100 µM |
| NCCc1nonc1O | 13 µM | inactive | inactive | 40% | Dose-dependent effect | inactive | inactive | 2 µM |  |
